Data: ChEMBL document CHEMBL4138113, “Novel propanamides as fatty acid amide hydrolase inhibitors” (Eur J Med Chem, 2017)
Active and inactive are the calls of the source.

Experiments:
[1] = biological target: T1, Fatty-acid amide hydrolase 1 (Rattus norvegicus, UniProt P97612); assay: Noncompetitive inhibition of rat brain FAAH using [3H]AEA as substrate after 10 mins by Dixon plot analysis
T1 sequence (P97612 whole entry): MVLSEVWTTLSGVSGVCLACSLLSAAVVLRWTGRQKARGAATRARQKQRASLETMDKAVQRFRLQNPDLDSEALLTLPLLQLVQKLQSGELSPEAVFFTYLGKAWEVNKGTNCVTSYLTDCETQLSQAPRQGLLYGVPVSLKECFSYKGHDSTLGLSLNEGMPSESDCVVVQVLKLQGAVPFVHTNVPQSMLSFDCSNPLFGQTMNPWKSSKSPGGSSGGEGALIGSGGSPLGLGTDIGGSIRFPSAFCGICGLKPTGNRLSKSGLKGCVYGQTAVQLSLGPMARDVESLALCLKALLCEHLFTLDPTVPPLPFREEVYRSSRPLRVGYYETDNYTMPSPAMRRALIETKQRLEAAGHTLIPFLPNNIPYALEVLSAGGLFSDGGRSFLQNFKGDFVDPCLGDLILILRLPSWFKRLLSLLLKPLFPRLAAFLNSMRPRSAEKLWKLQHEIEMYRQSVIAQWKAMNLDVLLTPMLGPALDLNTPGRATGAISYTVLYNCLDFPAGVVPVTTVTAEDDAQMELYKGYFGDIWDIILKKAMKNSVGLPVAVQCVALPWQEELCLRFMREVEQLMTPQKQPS
Procedure, shortened: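 Kinetic study in rat brain homogenate (1 µg protein per assay). [3H]AEA hydrolysis ran for 10 min at 37 °C in Tris-EDTA buffer, pH 7.4, with the AEA:fatty acid-free BSA ratio held at 1:~4.5 across substrate levels. Radioactivity was measured by charcoal separation and scintillation counting. Data were fitted to competitive, mixed-type and non-competitive models, and the best model was chosen by Akaike's criterion.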

[2] = biological target: T2, Fatty-acid amide hydrolase 1 (Rattus norvegicus) (UniProt P97612); assay: Reversible inhibition of rat brain FAAH at 0.03 to 1 uM using [3H]AEA as substrate preincubated for 60 mins followed by substrate addition by liquid scintillation counting analysis
T2 sequence (whole entry): T1 sequence (P97612 whole entry)
Procedure, shortened: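 Rat brain homogenate at 20-fold normal strength was preincubated with vehicle or compound for 60 min, then diluted 20-fold and assayed with [3H]AEA for 10 min at 37 °C. In parallel, compound was added to vehicle-preincubated aliquots at the post-dilution free concentrations and at the undiluted final concentrations. Tritium was counted after charcoal separation.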

[3] = biological target: T3, Prostaglandin G/H synthase 1 (Ovis aries) (UniProt P05979); assay: Inhibition of ovine COX1 using arachidonic acid as substrate after 5 mins
T3 sequence (whole entry): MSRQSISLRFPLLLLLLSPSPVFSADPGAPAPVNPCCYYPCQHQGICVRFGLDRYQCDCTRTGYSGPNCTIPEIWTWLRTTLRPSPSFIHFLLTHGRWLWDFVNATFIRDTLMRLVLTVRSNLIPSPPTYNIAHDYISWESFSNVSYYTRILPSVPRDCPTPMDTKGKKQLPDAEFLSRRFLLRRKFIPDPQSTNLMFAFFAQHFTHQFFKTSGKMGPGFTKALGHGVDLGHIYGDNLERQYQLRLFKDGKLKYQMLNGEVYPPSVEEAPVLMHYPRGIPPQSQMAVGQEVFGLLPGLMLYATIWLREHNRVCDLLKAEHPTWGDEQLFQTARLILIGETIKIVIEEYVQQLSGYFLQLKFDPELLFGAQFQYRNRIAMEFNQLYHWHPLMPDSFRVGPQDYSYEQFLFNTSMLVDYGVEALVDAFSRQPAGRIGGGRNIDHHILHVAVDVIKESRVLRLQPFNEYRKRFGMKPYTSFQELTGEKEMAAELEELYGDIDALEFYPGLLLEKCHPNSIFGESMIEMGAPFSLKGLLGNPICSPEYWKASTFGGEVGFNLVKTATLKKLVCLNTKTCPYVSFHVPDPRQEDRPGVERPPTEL
Procedure, shortened: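 Oxygen-electrode assay at room temperature in 0.1 M Tris-HCl, pH 7.4, with 1 µM haematin, 2 mM phenol, 5 mM EDTA and 10 µM (final) arachidonic acid or 2-AG. Compound in EtOH was added and a 5 min baseline recorded. The reaction was started with ovine COX-1 or human recombinant COX-2 (200 U), and oxygen consumption was read in 10 s blocks. Means ± SEM, n = 3-4.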

[4] = biological target: T4, Fatty-acid amide hydrolase 1 (Homo sapiens, UniProt O00519); assay: Inhibition of FAAH (unknown origin) expressed in human HeLa cells using [3H]AEA as substrate after 2 hrs by liquid scintillation counting analysis; type: cell-based
T4 sequence (O00519 whole entry): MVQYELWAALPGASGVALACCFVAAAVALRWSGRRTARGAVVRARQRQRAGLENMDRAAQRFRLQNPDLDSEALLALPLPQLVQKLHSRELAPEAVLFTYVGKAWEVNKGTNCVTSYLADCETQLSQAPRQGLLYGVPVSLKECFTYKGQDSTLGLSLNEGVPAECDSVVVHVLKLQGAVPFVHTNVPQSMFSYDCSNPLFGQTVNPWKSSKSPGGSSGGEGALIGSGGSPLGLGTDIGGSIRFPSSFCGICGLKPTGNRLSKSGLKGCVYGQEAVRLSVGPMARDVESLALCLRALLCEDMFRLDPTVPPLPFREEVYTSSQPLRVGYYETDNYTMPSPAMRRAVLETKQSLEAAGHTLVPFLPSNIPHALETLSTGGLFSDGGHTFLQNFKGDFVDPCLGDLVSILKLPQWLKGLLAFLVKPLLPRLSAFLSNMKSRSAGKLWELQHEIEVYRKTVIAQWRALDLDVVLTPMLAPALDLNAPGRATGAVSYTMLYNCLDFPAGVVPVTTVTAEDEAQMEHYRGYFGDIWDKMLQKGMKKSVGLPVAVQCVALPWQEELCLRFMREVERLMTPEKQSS

Row | SMILES | Ki [1] [nM] | inhibition [2] | inhibition [3] | IC50 [4] [nM]
1 | CC(C(=O)Nc1ncccc1Cl)c1ccc(Nc2ccnc(C(F)(F)F)c2)cc1 (centres undefined) | 110 | Active |  | 
2 | Cc1cccnc1NC(=O)C(C)c1ccc(Nc2ccnc(C(F)(F)F)c2)cc1 (centres undefined) |  |  | inactive | 2200 to 6500
